Measurements pooled from the literature.
Protocols differ between the studies behind these lines. ≈ marks a conversion by molar mass, not a printed value.

Cc1ccc2nc(-n3nc(C(C)C)c4c3-c3ccccc3C4=O)sc2c1
inhibition zone (Staphylococcus aureus; microbial growth, well diffusion; NCIM5021; 250 µg/mL): 13 mm

CCCS(=O)(=O)Nc1ccc(F)c(C(=O)c2c[nH]c3ncc(Cl)cc23)c1F
MIC (Staphylococcus aureus; microbial growth; NCTC8325): > 30 µM

O=C1NC(=S)N/C1=C\c1ccc(-c2ccc(N(c3ccccc3)c3ccccc3)cc2)cc1
MBC (Staphylococcus aureus; microbial killing, broth dilution; ATCC25923): > 1000 µg/mL

CC(C)(C)Nc1ccnc(Nc2cccc(-c3cccnc3)c2)n1
EC50 (MV4-11; cell growth or viability, ATP luminescence; 72 h): 25 nM

COc1ccc2nc(-n3nc(C)c4c3-c3ccccc3C4=O)sc2c1
inhibition zone (Staphylococcus aureus; microbial growth, well diffusion; NCIM5021; 500 µg/mL): 12 mm

Cc1cc(NC(=O)Nc2ccc3c(c2)OC(F)(F)O3)ccc1Cl
MIC (Staphylococcus aureus; microbial growth; NCTC8325): 0.5 µM (≈ 0.17 µg/mL)

c1ccc(-c2ccc(Nc3nccc(NC4CCCCC4)n3)cc2)nc1
EC50 (MV4-11; cell growth or viability, ATP luminescence; 72 h): 41 nM

Cc1nn(-c2nc3ccc(Br)cc3s2)c2c1C(=O)c1ccccc1-2
inhibition zone (Staphylococcus aureus; microbial growth, well diffusion; NCIM5021; 250 µg/mL): 11 mm

CNC(=O)c1cc(Oc2ccc(NC(=O)Nc3cc(C(C)(C)C)nn3-c3ccc4ncccc4c3)c(F)c2)ccn1
MIC (Staphylococcus aureus; microbial growth; NCTC8325): > 30 µM

c1cncc(-c2cccc(Nc3nccc(NC4CCC4)n3)c2)c1
EC50 (MV4-11; cell growth or viability, ATP luminescence; 72 h): > 17000 nM

COC(C)(C)CCC[C@](C)(O)[C@H]1CC[C@]2(C)[C@@H]1[C@H](O)C[C@@H]1[C@@]3(C)CC[C@H](O)C(C)(C)[C@@H]3CC[C@]12C
inhibition (BEAS-2B; cell growth or viability; 25 µM, 24 h): ~50%

COc1ccc(-c2ccc3c(N4CCOC[C@@H]4C)nc(N4CCOC[C@@H]4C)nc3n2)cc1CO
MIC (Staphylococcus aureus; microbial growth; NCTC8325): > 30 µM

CC(C)Nc1ccnc(Nc2cccc(-c3ncco3)c2)n1
EC50 (MV4-11; cell growth or viability, ATP luminescence; 72 h): 1060 nM

CC(C)Cc1nn(-c2nc3ccc(Br)cc3s2)c2c1C(=O)c1ccccc1-2
inhibition zone (Staphylococcus aureus; microbial growth, well diffusion; NCIM5021; 500 µg/mL): 14 mm

O=C1NC(=O)[C@@H](c2cn3c4c(cccc24)CCC3)[C@@H]1c1c[nH]c2ccccc12
MIC (Staphylococcus aureus; microbial growth; NCTC8325): > 30 µM

CC(C)c1nn(-c2nc3ccc(Br)cc3s2)c2c1C(=O)c1ccccc1-2
inhibition zone (Staphylococcus aureus; microbial growth, well diffusion; NCIM5021; 125 µg/mL): 11 mm

c1cc(Nc2nccc(NC3CCCCC3)n2)cc(N2CCOCC2)c1
EC50 (MV4-11; cell growth or viability, ATP luminescence; 72 h): 369 nM
